The source made the active and inactive calls. The rule behind the calls is not given here.
Legend:
[1] = biological target: T1, Presenilin-1 (Homo sapiens, UniProt P49768); assay: Inhibition of wild-type human presenilin-1 stably overexpressed in CHO cells co-expressing wild-type human amyloid precursor protein assessed as inhibition of amyloid beta 42 formation after 24 hrs by ELISA; assay type: cell-based
[2] = biological target: T1, Presenilin-1; assay: Activation of wild-type human presenilin-1 stably overexpressed in CHO cells co-expressing wild-type human amyloid precursor protein assessed as amyloid beta 38 formation after 24 hrs by ELISA; assay type: cell-based
[3] = biological target: T2, Prostaglandin E synthase (Homo sapiens, UniProt O14684); assay: Inhibition of mPGES-1-mediated PGE2 formation in interleukin-1beta-stimulated human A549 microsomal membranes preincubated for 15 mins before PGH2 addition by RP-HPLC analysis
T2 sequence (O14684 whole entry): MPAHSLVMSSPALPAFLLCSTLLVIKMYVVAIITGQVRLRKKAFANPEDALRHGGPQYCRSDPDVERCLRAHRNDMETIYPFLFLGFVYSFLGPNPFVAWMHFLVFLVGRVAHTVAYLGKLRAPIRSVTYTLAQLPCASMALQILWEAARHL

[4] = biological target: T3, Prostaglandin G/H synthase 1 (Ovis aries, UniProt P05979); assay: Inhibition of ovine COX1-mediated 12-HHT formation preincubated for 5 mins before arachidonic acid addition by HPLC analysis
T3 sequence (P05979 whole entry): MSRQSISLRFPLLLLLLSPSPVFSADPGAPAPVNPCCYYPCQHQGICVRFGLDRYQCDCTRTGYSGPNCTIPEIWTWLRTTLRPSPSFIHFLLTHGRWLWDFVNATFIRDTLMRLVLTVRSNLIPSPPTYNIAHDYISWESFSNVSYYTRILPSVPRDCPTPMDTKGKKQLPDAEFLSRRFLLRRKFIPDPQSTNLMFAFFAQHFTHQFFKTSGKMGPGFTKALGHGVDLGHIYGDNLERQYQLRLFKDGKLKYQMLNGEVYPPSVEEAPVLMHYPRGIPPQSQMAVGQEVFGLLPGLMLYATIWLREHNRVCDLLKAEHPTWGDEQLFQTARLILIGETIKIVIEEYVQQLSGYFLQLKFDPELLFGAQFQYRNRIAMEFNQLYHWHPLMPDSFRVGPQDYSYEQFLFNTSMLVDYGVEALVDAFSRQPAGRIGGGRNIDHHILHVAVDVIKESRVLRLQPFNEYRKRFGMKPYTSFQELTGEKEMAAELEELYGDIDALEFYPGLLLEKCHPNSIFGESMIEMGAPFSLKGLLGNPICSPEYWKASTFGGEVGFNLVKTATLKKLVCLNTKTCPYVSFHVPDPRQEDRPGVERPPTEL
Outline: (§1)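 Cell-free enzyme assays. Data given either as IC50 or as remaining enzyme activity at 10 µM test concentration.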

[5] = biological target: T4, Prostaglandin G/H synthase 2 (Homo sapiens, UniProt P35354); assay: Inhibition of human recombinant COX2-mediated 12-HHT formation preincubated for 5 mins before arachidonic acid addition by HPLC analysis; outline: as §1
T4 sequence (P35354 whole entry): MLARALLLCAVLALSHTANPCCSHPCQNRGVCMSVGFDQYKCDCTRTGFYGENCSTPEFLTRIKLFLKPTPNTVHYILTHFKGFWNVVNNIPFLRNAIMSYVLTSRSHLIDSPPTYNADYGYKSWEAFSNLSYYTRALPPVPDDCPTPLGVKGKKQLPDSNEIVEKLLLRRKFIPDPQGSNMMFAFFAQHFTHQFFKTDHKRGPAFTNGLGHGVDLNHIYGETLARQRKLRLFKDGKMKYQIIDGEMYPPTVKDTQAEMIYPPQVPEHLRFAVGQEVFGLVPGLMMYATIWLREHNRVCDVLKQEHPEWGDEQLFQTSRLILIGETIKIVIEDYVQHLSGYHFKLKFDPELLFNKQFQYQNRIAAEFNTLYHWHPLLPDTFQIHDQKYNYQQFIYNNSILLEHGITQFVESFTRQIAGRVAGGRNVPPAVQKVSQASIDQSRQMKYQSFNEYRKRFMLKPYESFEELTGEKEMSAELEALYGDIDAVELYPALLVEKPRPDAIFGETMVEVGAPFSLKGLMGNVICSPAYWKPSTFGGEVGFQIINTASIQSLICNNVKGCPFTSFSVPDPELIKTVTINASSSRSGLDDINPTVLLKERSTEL

[6] = biological target: T5, Peroxisome proliferator-activated receptor gamma (Homo sapiens) (UniProt P37231); assay: Activation of human PPARgamma ligand binding domain expressed in COS7 cells by dual luciferase reporter gene assay relative to 1 uM pioglitazone; assay type: cell-based; conditions: COS-7
T5 sequence (whole entry): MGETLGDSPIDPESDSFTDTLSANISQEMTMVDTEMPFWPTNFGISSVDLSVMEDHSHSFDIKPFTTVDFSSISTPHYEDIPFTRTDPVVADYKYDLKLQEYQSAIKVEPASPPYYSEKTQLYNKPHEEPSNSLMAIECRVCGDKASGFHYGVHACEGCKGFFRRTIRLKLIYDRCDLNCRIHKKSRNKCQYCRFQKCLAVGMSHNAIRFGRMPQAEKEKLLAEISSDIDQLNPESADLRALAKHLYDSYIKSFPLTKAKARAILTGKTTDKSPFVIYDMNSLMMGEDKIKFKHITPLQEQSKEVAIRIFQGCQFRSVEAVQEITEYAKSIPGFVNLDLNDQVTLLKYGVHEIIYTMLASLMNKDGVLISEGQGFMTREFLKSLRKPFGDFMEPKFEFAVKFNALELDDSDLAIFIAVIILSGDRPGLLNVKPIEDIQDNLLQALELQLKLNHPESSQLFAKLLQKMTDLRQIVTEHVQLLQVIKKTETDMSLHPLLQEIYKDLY

[7] = biological target: T6, Peroxisome proliferator-activated receptor gamma (Homo sapiens, UniProt P37231); assay: Activation of human PPARgamma ligand binding domain expressed in COS7 cells by dual luciferase reporter gene assay; assay type: cell-based, COS-7
T6 sequence (P37231 whole entry): T5 sequence (whole entry)

[8] = biological target: T7, Polyunsaturated fatty acid 5-lipoxygenase (Homo sapiens, UniProt P09917); assay: Inhibition of 5-LO in human PMNL assessed as reduction in 5-LO product formation pre-incubated for 15 mins before addition of arachidonic acid substrate by HPLC analysis
T7 sequence (P09917 whole entry): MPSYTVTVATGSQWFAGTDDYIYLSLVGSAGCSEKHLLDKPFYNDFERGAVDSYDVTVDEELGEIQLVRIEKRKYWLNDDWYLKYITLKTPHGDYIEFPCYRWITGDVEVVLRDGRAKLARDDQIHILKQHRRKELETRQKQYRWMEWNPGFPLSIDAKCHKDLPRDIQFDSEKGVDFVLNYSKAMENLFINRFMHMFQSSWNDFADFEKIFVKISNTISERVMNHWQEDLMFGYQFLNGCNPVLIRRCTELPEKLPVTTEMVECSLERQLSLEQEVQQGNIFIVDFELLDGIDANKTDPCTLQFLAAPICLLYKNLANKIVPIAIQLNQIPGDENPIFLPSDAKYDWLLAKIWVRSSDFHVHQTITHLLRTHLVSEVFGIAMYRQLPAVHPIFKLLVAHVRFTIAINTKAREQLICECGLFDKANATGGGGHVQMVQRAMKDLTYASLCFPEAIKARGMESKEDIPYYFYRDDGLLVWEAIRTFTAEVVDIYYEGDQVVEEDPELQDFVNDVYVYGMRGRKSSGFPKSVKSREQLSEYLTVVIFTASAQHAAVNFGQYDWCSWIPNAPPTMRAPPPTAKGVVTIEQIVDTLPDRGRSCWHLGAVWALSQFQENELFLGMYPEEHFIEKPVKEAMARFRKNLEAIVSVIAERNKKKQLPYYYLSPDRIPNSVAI

[9] = biological target: T8, Prostaglandin G/H synthase 1 (Ovis aries) (UniProt P05979); assay: Inhibition of ovine COX1-mediated 12-HHT formation assessed as remaining activity at 10 uM preincubated for 5 mins before arachidonic acid addition by HPLC analysis; outline: as §1
T8 sequence (whole entry): T3 sequence (P05979 whole entry)

[10] = biological target: T9, Prostaglandin G/H synthase 2 (Homo sapiens) (UniProt P35354); assay: Inhibition of human recombinant COX2-mediated 12-HHT formation assessed as remaining activity at 10 uM preincubated for 5 mins before arachidonic acid addition by HPLC analysis; outline: as §1
T9 sequence (whole entry): T4 sequence (P35354 whole entry)

[11] = biological target: T5, Peroxisome proliferator-activated receptor gamma (Homo sapiens); assay: Activation of human PPARgamma ligand binding domain expressed in COS7 cells at 10 uM by dual luciferase reporter gene assay; assay type: cell-based; conditions: COS-7

SMILES	IC50 [1] [µM]	EC50 [2] [µM]	IC50 [3] [µM]	IC50 [4] [µM]	IC50 [5] [µM]	max activation [6]	EC50 ([7]; read-out: EC50) [µM]	IC50 ([8]; read-out: IC50) [µM]	Activity [9] [%]	Activity [10] [%]	EC50 ([7]; cos-7)	IC50 [8]	Activity [11] [%]
CCCC/C(=C\c1cc(OCc2ccc(C(F)(F)F)cc2)ccc1OCc1ccc(C(F)(F)F)cc1)C(=O)O	1.2	1.1	> 10	> 10	> 10								
CCCCC(Sc1nc(OCCC2CCCCC2)cc(OCCC2CCCCC2)n1)C(=O)O (centres undefined)	5.1	4.6				71%							
CCCC/C(=C\c1cc(OCc2ccccc2)ccc1OCc1ccc(C(F)(F)F)cc1)C(=O)O	19.3	14.1	5.6	> 10	> 10	108%	11.7	0.55	86.6	84.8			
CCCC/C(=C\c1cc(Oc2ccccc2)ccc1OCc1ccc(C(F)(F)F)cc1)C(=O)O	14.9	15.6				76%	0.72	2.1					
CCCC/C(=C\c1cc(OCc2ccc(OCc3ccccc3)cc2)ccc1OCc1ccc(C(F)(F)F)cc1)C(=O)O	8.5	1.8									Not Active	Not Active	
CCCC/C(=C\c1cc(OCc2ccc(Cl)c(Cl)c2)ccc1OCc1ccc(C(F)(F)F)cc1)C(=O)O	2	3.2	1.6	> 10	> 10	56%	2.11	0.3	59.4	73.3			
CCCC/C(=C\c1cc(OCc2ccc(Oc3ccccn3)cc2)ccc1OCc1ccc(C(F)(F)F)cc1)C(=O)O	5	4.5	10	> 10	> 10			0.2	75.7	91.1	Not Active		
CCCC/C(=C\c1cc(OCc2ccc(F)cc2)ccc1OCc1ccc(C(F)(F)F)cc1)C(=O)O	7	13.8	4.9	> 10	> 10	76%	5.17	0.5	78.4	84.2			
CCCC/C(=C\c1cc(-c2ccccc2)ccc1OCc1ccc(C(F)(F)F)cc1)C(=O)O	11.9	12						5.7					26
CCCC/C(=C\c1cc(OCc2ccc(-c3ccccc3)cc2)ccc1OCc1ccc(C(F)(F)F)cc1)C(=O)O	11.9	3.2									Not Active	Not Active	
CCCC/C(=C\c1cc(O)ccc1OCc1ccc(C(F)(F)F)cc1)C(=O)O	> 40	> 40										Not Active	48
CCCC/C(=C\c1cc(OCc2ccc(-c3csc(C)n3)cc2)ccc1OCc1ccc(C(F)(F)F)cc1)C(=O)O	20.2	2.2						6.7			Not Active		
CCCC/C(=C\c1cc(OCc2ccc(OCCN3CCOCC3)cc2)ccc1OCc1ccc(C(F)(F)F)cc1)C(=O)O	2.2	0.97	8.7	> 10	> 10	66%	3.77	0.9	91.3	95			
CCCC/C(=C\c1cc(OCC(c2ccccc2)c2ccccc2)ccc1OCc1ccc(C(F)(F)F)cc1)C(=O)O	11.4	11.2	> 10	> 10	> 10	97%	1.26	0.25	61.1	79.5			
CCCC/C(=C\c1cc(OCc2cccnc2)ccc1OCc1ccc(C(F)(F)F)cc1)C(=O)O	32.1	23.2				120%	2.56	2.3					
CCCC/C(=C\c1cc(OCc2csc(-c3ccc(C(F)(F)F)cc3)n2)ccc1OCc1ccc(C(F)(F)F)cc1)C(=O)O	2.3	10.7	> 10	> 10	> 10	inactive		0.9	73.5	84.4	Not Active		
CCCC/C(=C\c1cc(OC/C=C/c2ccccc2)ccc1OCc1ccc(C(F)(F)F)cc1)C(=O)O	4.1	2.5	5	> 10	> 10	56%	12.9	0.75	69.5	77.7			
CCCC/C(=C\c1cc(OCc2ccc(CCCC)cc2)ccc1OCc1ccc(C(F)(F)F)cc1)C(=O)O	4.4	4.4									Not Active	Not Active	
CCCCC(Sc1nc(OCCc2ccccc2)cc(OCCc2ccccc2)n1)C(=O)O (centres undefined)	22.8	11.3				61%							
